Reference: PMC5755971 (Journal of the American Chemical Society, 2017)
Where a SMILES comes first, the peptide text is derived from it. [ ]: non-standard residue; d: D form. Dolaproine = CO[C@@H]([C@@H]1CCCN1)[C@@H](C)C(=O)O; Dil = CC[C@H](C)[C@H](NC)[C@@H](CC(=O)O)OC; NMeV = CN[C@H](C(=O)O)C(C)C

Experiments:
human CD22 = conditions: cited from earlier work
Daudi cells [1] = experiment: cytotoxicity assay for ligand-toxin conjugates; format: cell-based; conditions: read-out: EC50 (cytotoxicity), 72h, MTT
hCD22 [2] = molecular target: T1, hCD22 (Homo sapiens, UniProt P20273); conditions: equilibrium dialysis at 4° C; cited from earlier work
T1 sequence (P20273 20-847): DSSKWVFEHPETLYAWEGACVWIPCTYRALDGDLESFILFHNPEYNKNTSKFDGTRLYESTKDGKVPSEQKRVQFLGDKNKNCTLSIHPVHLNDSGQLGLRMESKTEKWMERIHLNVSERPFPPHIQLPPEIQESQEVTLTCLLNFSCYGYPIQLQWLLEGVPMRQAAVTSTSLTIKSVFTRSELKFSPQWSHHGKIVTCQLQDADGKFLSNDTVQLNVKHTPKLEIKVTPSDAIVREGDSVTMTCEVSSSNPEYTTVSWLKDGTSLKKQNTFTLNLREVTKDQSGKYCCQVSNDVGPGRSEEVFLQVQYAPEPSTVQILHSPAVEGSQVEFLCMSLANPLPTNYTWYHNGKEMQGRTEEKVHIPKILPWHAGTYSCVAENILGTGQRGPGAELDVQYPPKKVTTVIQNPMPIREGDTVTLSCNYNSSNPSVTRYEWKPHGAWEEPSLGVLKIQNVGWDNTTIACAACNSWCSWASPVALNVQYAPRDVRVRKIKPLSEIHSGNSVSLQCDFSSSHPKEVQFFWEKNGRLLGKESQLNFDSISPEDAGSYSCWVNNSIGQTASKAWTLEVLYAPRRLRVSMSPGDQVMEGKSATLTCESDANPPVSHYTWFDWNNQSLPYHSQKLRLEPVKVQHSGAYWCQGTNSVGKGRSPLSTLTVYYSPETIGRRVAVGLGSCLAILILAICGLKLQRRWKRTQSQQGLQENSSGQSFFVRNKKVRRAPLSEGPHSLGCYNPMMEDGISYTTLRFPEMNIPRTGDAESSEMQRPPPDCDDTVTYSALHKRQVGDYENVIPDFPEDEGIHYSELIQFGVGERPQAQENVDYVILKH

hCD22 [3] = molecular target: T1, hCD22; experiment: flow cytometry competitive binding assay, Neu5Gc-PAA to hCD22-CHO cells
Outline: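 Serial dilutions of sialoside ligands, quantified by periodate-resorcinol assay, mixed in cold HBSS/0.5% BSA with biotinylated Neu5Gcα2–6LacNAc-PAA (1 MDa, 1 μg/mL). ~10^6 hCD22-CHO cells added; 40 min, 4 °C, dark. Two washes, then streptavidin-PE (1:1000) for 30 min at 4 °C. Read by flow cytometry. Triplicate titrations; IC50 from curve fit, 0% = no polymer, 100% = polymer without competitor.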

Daudi cells [4] = experiment: uptake of ligand-FITC conjugates by Daudi cells in pure mouse serum; format: cell-based; conditions: 60 min, 37 °C
Outline: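 FITC-labelled ligand conjugates serially diluted and incubated with ~10^6 Daudi B cells in 100 uL pure mouse serum for 60 min at 37 °C. Cells washed twice in HBSS; uptake read by flow cytometry and curve-fitted.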

In the case of O=C(CF)N[C@H]1[C@H]([C@H](O)[C@H](O)CNC(=O)c2cccc(Oc3ccccc3)c2)OC(O)(C(=O)O)C[C@@H]1O (stereo partly shown) [1c, 9-N-m-phenoxybenzamide-Neu5FAc], the “affinity for human CD22” value (human CD22) is given as “low micromolar range”.

CC[C@H](C)[C@@H]([C@@H](CC(=O)N1CCC[C@H]1[C@H](OC)[C@@H](C)C(=O)N[C@@H](Cc1ccccc1)C(=O)O)OC)N(C)C(=O)[C@@H](NC(=O)[C@@H](NC)C(C)C)C(C)C [MMAF, monomethyl auristatin F] (H-[NMeV]V[Dil][Dolaproine]F-OH) gave an EC50 (Daudi cells [1]) of 0.2 µM.

For CC(=O)NC1C(O)CC(O)(C(=O)O)OC1C(O)C(O)CNC(=O)c1ccc(-c2ccccc2)cc1 (stereo not shown) [1a, 9-N-biphenyl carboxamide-Neu5Ac], the “affinity for human CD22” value (human CD22) is given as “low micromolar range”.

For Neu5Acα2–6Galβ1–4GlcNAc [6′SLN], the Kd (hCD22 [2]) is listed as 32 µM and the IC50 (hCD22 [3]; competition with Neu5Gc-PAA, 40 min, 4 °C) is listed as 62 µM.

With CC(=O)NC1C(NC(=O)C[C@H](NC(=O)[C@H](C)NC(=O)[C@@H](NC(=O)[C@@H](N)CCCCN)C(C)C)C(=O)N[C@@H](CCCCN)C(=O)N[C@H](C(=O)O)[C@@H](C)O)OC(CO)C(OC2OC(CO)C(OC3OC(COC4OC(CO)C(O)C(O)C4OC4OC(CO)C(OC5OC(COC6(C(=O)[O-])CC(O)C(NC(C)=O)C([C@H](O)[C@H](O)CO)O6)C(O)C(O)C5O)C(O)C4NC(C)=O)C(O)C(OC4OC(CO)C(O)C(O)C4OC4OC(CO)C(OC5OC(COC6(C(=O)[O-])CC(O)C(NC(C)=O)C([C@H](O)[C@H](O)CO)O6)C(O)C(O)C5O)C(O)C4NC(C)=O)C3O)C(O)C2NC(C)=O)C1O.[Na+].[Na+] (stereo partly shown) [SGP] the “fold higher binding affinity for hCD22 compared to the monovalent ligand (6′SLN)” value (hCD22 [3]) was “three-fold higher” and the “binding/uptake by Daudi cells” value (Daudi cells [4]) was “weak or no binding/uptake”.
